In ChEMBL document CHEMBL4513216, “Probing the Open Global Health Chemical Diversity Library for Multistage-Active Starting Points for Next-Generation Antimalarials” (ACS Infect Dis, 2020):

Assay: Toxicity liver stage against HepG2, at 10uM
Assay type: cell-based
Design: test concentration 10 uM, cell line HepG2-A16-CD81EGFP
Details: human, HepG2-A16-CD81EGFP cells; read-out: INHIBITION
Method in brief: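 Uninfected HepG2-A16-CD81EGFP cells, 3 × 10^3 per well, 1536-well, plated on prespotted compound at 10 μM final, parasite-free screening media added to match infected plates; puromycin 10 μM positive, DMSO 0.5% negative; run in parallel with 48 h PbLuc assay at 37 °C, 5% CO2; viability by CellTiter-Glo luminescence, normalized to controls.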

Row | SMILES | cytotoxicity at 10 µM [%]
1 | O=C(NCC1CCS(=O)(=O)C1)Nc1ccccn1 (stereo unspecified) | 1.54
2 | O=C(NCC1(c2cccc(F)c2)CC1)N1CCC2(CCOC2)C1 (stereo unspecified) | 2.82
3 | CN(Cc1cccs1)c1cc(N2CCCC2CO)ncn1 (stereo unspecified) | 1.26
4 | CC(C(=O)NCC1(c2cccc(Br)c2)CCC1)S(C)(=O)=O (stereo unspecified) | 6.88
5 | CCCSCC(=O)Nc1ncn(CC(=O)N2CCCCCC2)n1 | -3.91
6 | Cn1cccc1C1CCCN1Cc1noc(C(C)(C)C)n1 (stereo unspecified) | -4.4
7 | O=S(=O)(CC1CCCCC1)NCc1ccnc(O)c1 | 6.54
8 | CCOCCCC(=O)NCCC(=O)N1CCN(c2ccccn2)CC1 | -4.76
9 | CC1CN(C)c2ccccc2CN1C(=O)CSc1ccncc1 (stereo unspecified) | -12.6
10 | CN(C)C1CCN(C(=O)c2n[nH]c3c2CCN(CC2CCC2)C3)CC1 | 3.48
11 | CCC[C@H]1CN(CCCO)C[C@@H]1NC(=O)Cn1cc(C)cn1 | 1.39
12 | Cc1nc[nH]c1C(=O)N1CCC2(CC1)CN(CCN(C)C)C(=O)O2 | 4.54
13 | Cc1ccccc1NC(=O)CNC(C)COc1ccccc1 (stereo unspecified) | -0.264
14 | CN(CC1CCCCO1)c1nc2c(cc1C(N)=O)CCC2 (stereo unspecified) | -5.64
15 | O=C1NCCN1CCNc1cc(-c2ccccc2)nc2ccnn12 | -10.7
16 | NS(=O)(=O)CCCC(=O)N1CCC2(CC1)c1ccccc1CC2O (stereo unspecified) | 4.71
17 | O=C(CCc1cc2n(n1)CCCNC2)N1CCC(N2CCOC2=O)CC1 | 6.05
18 | Nc1ncc(C(=O)N2CCC3(CCCO3)CC2)c(-c2ccccc2)n1 | -156
19 | Cc1cc(C(=O)N2CCC(c3nnc(Cn4ccnc4)n3C)CC2)cs1 | -114

Row | SMILES | cytotoxicity at 10 µM [%]
20 | CC(=O)CCC(=O)N1CCC2(CC1)N=C(CCC(C)C)NC2=O | -7.14
21 | Cc1ccc2c(c1)SCC(=O)N2CC(=O)N1CCCC1c1cc(C)no1 (stereo unspecified) | 8.32
22 | CC(C)CN1CCN(S(=O)(=O)c2cn(C)cn2)[C@H]2CS(=O)(=O)C[C@H]21 | -4.07
23 | CCN1CCN(S(=O)(=O)N2CCc3ccccc3C2)[C@H]2CS(=O)(=O)C[C@H]21 | -4
24 | CC(C)N1CC(c2ncc(-c3ccc4c(c3)OCCO4)[nH]2)CC1=O (stereo unspecified) | 0.166
25 | Cc1nc2ccccc2n1Cc1cc(C(=O)N(C)C2CCOC2)n[nH]1 (stereo unspecified) | 4.91
26 | CCCc1cnc(C)nc1N1CCC(F)(F)CC1 | 7.46
27 | CCc1ccccc1OCCCN(C)C(=O)C1CCCN1C(N)=O (stereo unspecified) | 0.369
28 | O=C(CCN1CCOCC1)N1CCC(Cc2ccc(CO)cc2)C1 (stereo unspecified) | -9.47
29 | CCc1cc(CN(C)C(=O)c2cnon2)on1 | 9.83
30 | Cc1c(Cl)c(C(=O)N2CC[C@H](N3CCOCC3)[C@H](CCCO)C2)nn1C | -148
31 | CCN1CC(C(=O)N2CCC(Oc3ccccc3C)CC2)CC1=O (stereo unspecified) | -12.1
32 | Cc1ccc(NC2CCN(C(=O)c3ccncc3)CC2)nn1 | 8.85
33 | CC(Cn1cccn1)NC(=O)Nc1nncs1 (stereo unspecified) | -1.86
34 | c1ccc2oc(CCCN3CCCCC3Cn3cncn3)nc2c1 (stereo unspecified) | -10.2
35 | CCCc1cc(C(=O)NCCN2CCCS2(=O)=O)[nH]n1 | -7.13
36 | COc1ccc(NC(=O)NC(C)Cc2ccco2)cn1 (stereo unspecified) | -3.54
37 | CC(=O)N1CCCN(C(=O)NCc2cccnc2OC(C)C)CC1 | -5.5
38 | Clc1ccc(-c2nnc(CNCCn3cccn3)o2)c(Cl)c1 | -4.86

Row | SMILES | cytotoxicity at 10 µM [%]
39 | CCOc1ccc(C#N)cc1NCC(=O)OC | -19.2
40 | Cc1nc(C)n(CC2CCCN2CCC(=O)NC2CCCC2)n1 (stereo unspecified) | -10.4
41 | c1ccc(-c2nc(CN3CCn4c(nnc4C4CC4)C3)co2)cc1 | -2.18
42 | COc1c(C2CCCN2Cc2noc(C)n2)c(C)nn1C (stereo unspecified) | -12.5
43 | CCN(CCC1CCN(C(=O)NCc2nncn2CC)CC1)CC1CC1 | -2.75
44 | CC(Cn1cccn1)NC(=O)N1CCN(Cc2ccco2)CC1 (stereo unspecified) | -20.6
45 | Cc1ccc(C(=O)Nc2ccc(S(=O)(=O)/N=C3\CCCN3C)cc2)s1 | 0.174
46 | CCOc1ncccc1C(=O)NC1CCCN(c2ncccn2)C1 (stereo unspecified) | -23.5
47 | CC(C)c1cc(NC(=O)c2ccc(NC3CC3)nc2)[nH]n1 | -8.9
48 | CC(C)(C)NC[C@@H]1CCC[C@@H]2CN(Cc3csnn3)C[C@@H]21 | -134
49 | CC(C)CN1C[C@@H]2C(=O)N(C)C3(CCN(C(=O)C(C)C)CC3)[C@@H]2C1 | 6.88
50 | O=C(c1cscn1)N1CC[C@@H]2[C@@H]1CCN2CC1CCOCC1 | 5.3
51 | CN(C)CCN1C(=O)CCC12CCCN(C(=O)c1cccnc1)CC2 (stereo unspecified) | -6.78
52 | CNC(=O)c1cc2c(nc1NCC(C)C)CCN(c1ccncn1)CC2 | 7.95
53 | CCC(=O)N1CCC2(CC1)C(=O)N(Cc1cccnc1)CCN2C | 2.17
54 | COC1COC2(CCN(Cc3ccccc3Cl)CC2)C1 (stereo unspecified) | -14.1
55 | CN1CCN(C[C@@H]2OC[C@H]3CN(CCc4ccccc4)CC[C@H]32)CC1 | 8.84
56 | O=C(CSc1ccccn1)N1C[C@@H]2CC[C@H]1CN(Cc1cscn1)C2 | 1.93
